# Measurements from different studies.
# Each line is one published result; the experiments were not run side by side.
# CYP2C19: Cytochrome P450 2C19 (CYP2C19, Homo sapiens, UniProt P33261)
# UGT1A4: UDP-glucuronosyltransferase 1A4 (UGT1A4, Homo sapiens, UniProt P22310)
SMILES,target or system,test,system,setting,endpoint,result
COC(=O)C1CCN(C(=O)c2ccc(N(Cc3ccccc3)Cc3cnc4nc(N)nc(N)c4n3)cc2)CC1,CYP2C19,"enzyme activity, inhibitor, luciferase",,10 µM,inhibition,107%
N=C(N)NCc1ccc(NC(=O)c2ccc(C(=O)Nc3ccc(C4=CCN(C(=N)N)CC4)cn3)cc2)cc1,NIH3T3,"cell growth or viability, MTS",,24 h,CC50,544 µM
COC(=O)C1CCN(C(=O)c2ccc(N(CCCO)Cc3cnc4nc(N)nc(N)c4n3)cc2)CC1,CYP2C19,"enzyme activity, inhibitor, luciferase",,10 µM,inhibition,-9.48%
C[C@@H]1C[C@@H](c2ccc(Br)cc2)c2c(cc3ccccn23)C(=O)O1 (racemic),HFF-1,"cell growth or viability, resazurin",,72 h,CC50,> 100 µM
[11CH3]Oc1cccc(CCc2cc(O)c(=O)[nH]n2)c1,"ATP-dependent translocase ABCB1 (Abcb1a, Mus musculus, UniProt P21447)",,"mouse, brain",5 min,tracer uptake,0.43 %ID/g
N=C(N)NCc1ccc(NC(=O)C23CCC(C(=O)Nc4ccc(C5=CCN(C(=N)N)CC5)cc4)(CC2)CC3)cc1,NIH3T3,"cell growth or viability, MTS",,24 h,CC50,439 µM
C[C@@H](Cn1ccc(-c2ccc(C#N)c(Cl)c2)n1)NC(=O)c1cc([C@@H](C)O)[nH]n1,UGT1A4,"enzyme activity, inhibitor","human, liver microsomes",,IC50,> 100 µM
CCOC(=O)C1CCCN1C(=O)c1ccc(NCc2cnc3nc(N)nc(N)c3n2)cc1 (stereo not drawn),CYP2C19,"enzyme activity, inhibitor, luciferase",,10 µM,inhibition,-16.2%
N=C(N)N1CC=C(c2coc(C(=O)Nc3ccc(C4=CCN(C(=N)N)CC4)c(F)c3)c2)CC1,NIH3T3,"cell growth or viability, MTS",,24 h,CC50,68 µM
O=C(Nc1c2c(cc3c1CCC3)CCC2)NS(=O)(=O)/C=C/c1nccs1,CYP2C19,"enzyme activity, inhibitor","human, liver microsomes","10 µM, pH 7.4",inhibition,10.7%
COc1cc2c3c(n(CCCN4CCOCC4)c(=O)c2cc1OC)-c1cc2c(cc1C3=O)OCO2,,,"female beagle dog, plasma","intravenous, 10 mg/m², infusion",Cmax,75.7 ng/mL
CN(CCC(=O)O)C(=O)c1ccc2c(c1)CC[C@@H]1[C@@H]2CC[C@]2(C)C(c3cncc(F)c3)=CC[C@@H]12,UGT1A4,"enzyme activity, inhibitor",,,IC50,> 30 µM
